Activity calls are given as the source filed them.
Tests used:
Assay type in all cases: functional
Bipolaris sorokiniana = assay: Antifungal activity against Bipolaris sorokiniana QDAU 7 by microplate XTT assay
Procedure, shortened: (§1)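 Plant-pathogenic fungi, provided by Qingdao Agricultural University, were tested in a microplate assay with amphotericin B as the positive control.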

Alternaria solani = assay: Antifungal activity against Alternaria solani QDAU 14 by microplate XTT assay; procedure, shortened: as §1
[1] = test system: Ceratobasidium cornigerum; assay: Antifungal activity against Ceratobasidium cornigerum QDAU 8 by microplate XTT assay; procedure, shortened: as §1
[2] = test system: Colletotrichum gloeosporioides; assay: Antifungal activity against Colletotrichum gloeosporioides Penz-QDAU 9 by microplate XTT assay; procedure, shortened: as §1
Fusarium graminearum = assay: Antifungal activity against Fusarium graminearum QDAU 10 by microplate XTT assay
Procedure, shortened: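 Plant-pathogenic fungal strain supplied by Qingdao Agricultural University; MIC determined by microplate assay with amphotericin B as positive control.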

[3] = test system: Fusarium oxysporum f. sp. cucumerinum; assay: Antifungal activity against Fusarium oxysporum f.sp.cucumerinum QDAU 16 by microplate XTT assay; procedure, shortened: as §1
[4] = (§2) Antifungal activity against Fusarium oxysporum f.sp.momordicae QDAU 17 by microplate XTT assay; procedure, shortened: as §1
[5] = (§3) Antifungal activity against Fusarium oxysporum f.sp. radicis-lycopersici QDAU 5 by microplate XTT assay; procedure, shortened: as §1
Fusarium solani = assay: Antifungal activity against Fusarium solani QDAU 15 by microplate XTT assay; procedure, shortened: as §1
[6] = test system: Colletotrichum gloeosporioides; assay: Antifungal activity against Glomerella cingulata QDAU 2 by microplate XTT assay; procedure, shortened: as §1
Bipolaris maydis = assay: Antifungal activity against Helminthosporium maydis QDAU 18 by microplate XTT assay; procedure, shortened: as §1
Penicillium digitatum = assay: Antifungal activity against Penicillium digitatum QDAU 11 by microplate XTT assay; procedure, shortened: as §1
[7] = test system: Botryosphaeria berengeriana; assay: Antifungal activity against Physalospora pyricola Nose QDAU 12 by microplate XTT assay; procedure, shortened: as §1
Cytospora mali = assay: Antifungal activity against Valsa mali QDAU 13 by microplate XTT assay; procedure, shortened: as §1
Escherichia coli = assay: Antibacterial activity against Escherichia coli EMBLC 1 by microplate XTT assay
Procedure, shortened: (§4)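 Bacterial strains tested in a microplate assay with chloramphenicol as the positive control. Activity is reported as MIC in μg/mL.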

Aeromonas hydrophila = assay: Antibacterial activity against Aeromonas hydrophila QDIO 1 by microplate XTT assay; procedure, shortened: as §4
Edwardsiella tarda = assay: Antibacterial activity against Edwardsiella tarda QDIO 2 by microplate XTT assay; procedure, shortened: as §4
Micrococcus luteus = assay: Antibacterial activity against Micrococcus luteus QDIO 3 by microplate XTT assay; procedure, shortened: as §4
Pseudomonas aeruginosa = assay: Antibacterial activity against Pseudomonas aeruginosa QDIO 4 by microplate XTT assay; procedure, shortened: as §4
Vibrio anguillarum = assay: Antibacterial activity against Vibrio anguillarum QDIO 6 by microplate XTT assay; procedure, shortened: as §4
Vibrio harveyi = assay: Antibacterial activity against Vibrio harveyi QDIO 7 by microplate XTT assay; procedure, shortened: as §4
Vibrio parahaemolyticus = assay: Antibacterial activity against Vibrio parahaemolyticus QDIO 8 by microplate XTT assay; procedure, shortened: as §4
Vibrio vulnificus = assay: Antibacterial activity against Vibrio vulnificus QDIO 9 by microplate XTT assay; procedure, shortened: as §4
[8] = test system: Fusarium oxysporum f. sp. momordicae; assay: as §2; procedure, shortened: as §1
[9] = test system: Fusarium oxysporum f. sp. radicis-lycopersici; assay: as §3; procedure, shortened: as §1

Measured: MIC

C[C@@H]1[C@H](O)[C@@H](C)/C=C/C=C/C=C/C=C/C=C/C=C/C=C/[C@H](O[C@@H]2O[C@H](C)[C@@H](O)[C@H](N)[C@@H]2O)C[C@@H]2O[C@](O)(C[C@@H](O)C[C@@H](O)[C@H](O)CC[C@@H](O)C[C@@H](O)CC(=O)O[C@H]1C)C[C@H](O)[C@H]2C(=O)O [AMPHOTERICIN B]
1 µg/mL: [4]
8 µg/mL: [1] | Cytospora mali
4 µg/mL: Fusarium solani
0.5 µg/mL: Bipolaris sorokiniana | [2] | [3] | [6]
2 µg/mL: Alternaria solani | Fusarium graminearum | [5] | Bipolaris maydis | Penicillium digitatum | [7]

CC(C)[C@H]1CCC(=O)c2cc(O)c(C(=O)O)cc21
2 µg/mL: Vibrio anguillarum
1 µg/mL: Edwardsiella tarda
64 µg/mL: [3]
4 µg/mL: [7]
not listed: [4] | [5]
inactive: all other assays above

O=C(N[C@H](CO)[C@H](O)c1ccc([N+](=O)[O-])cc1)C(Cl)Cl [CHLORAMPHENICOL]
4 µg/mL: Aeromonas hydrophila | Micrococcus luteus | Vibrio parahaemolyticus
1 µg/mL: Vibrio anguillarum | Vibrio harveyi | Vibrio vulnificus
0.5 µg/mL: Edwardsiella tarda
2 µg/mL: Escherichia coli | Pseudomonas aeruginosa

C[C@H](CO)[C@H]1CCc2coc3cc(C(=O)O)cc1c23
4 µg/mL: [6] | [7]
8 µg/mL: Bipolaris sorokiniana | Pseudomonas aeruginosa | Penicillium digitatum
2 µg/mL: [3]
16 µg/mL: Escherichia coli | Vibrio harveyi
32 µg/mL: Alternaria solani | Vibrio parahaemolyticus | Fusarium solani
64 µg/mL: Aeromonas hydrophila
not listed: [4] | [5]
inactive: all other assays above

CC(C)[C@H]1CCc2coc3cc(C(=O)O)cc1c23
32 µg/mL: Micrococcus luteus
2 µg/mL: [4]
16 µg/mL: [1] | Cytospora mali
1 µg/mL: Bipolaris sorokiniana | [3] | [6]
64 µg/mL: Vibrio vulnificus | [5]
4 µg/mL: Alternaria solani | Vibrio parahaemolyticus | Fusarium solani | [7]
inactive: Edwardsiella tarda | Vibrio anguillarum | Bipolaris maydis
not listed: [8] | [9]
8 µg/mL: all other assays above

C=C1CC[C@H](C(C)C)[C@@H]2C=C(C(=O)O)CC[C@H]12
1 µg/mL: [6]
8 µg/mL: Escherichia coli | Aeromonas hydrophila | Vibrio parahaemolyticus | [7]
4 µg/mL: Pseudomonas aeruginosa
2 µg/mL: Vibrio harveyi
16 µg/mL: [3]
32 µg/mL: Micrococcus luteus | Cytospora mali
64 µg/mL: Vibrio vulnificus | [5]
not listed: [4] | [9]
inactive: all other assays above

CC(C)[C@H]1CC[C@@H](C)[C@]2(O)CCC(C(=O)O)=C[C@H]12
32 µg/mL: [3]
16 µg/mL: Bipolaris maydis
not listed: [4] | [5]
inactive: all other assays above

C=C1CC[C@H](C(C)C)[C@H]2C=C(C(=O)O)C[C@@H](O)[C@H]12
1 µg/mL: [7]
32 µg/mL: [3]
16 µg/mL: Penicillium digitatum
64 µg/mL: [5]
not listed: [4] | [9]
inactive: all other assays above

— ChEMBL document CHEMBL4334479, “Trichocadinins B-G: Antimicrobial Cadinane Sesquiterpenes from Trichoderma virens QA-8, an Endophytic Fungus Obtained from the Medicinal Plant Artemisia argyi” (2019)
